Experimental data of several laboratories.
SCN1A: Sodium channel protein type 1 subunit alpha (SCN1A, Homo sapiens, UniProt P35498)
CDK5 with p35: Cyclin-dependent kinase 5, with p35 (CDK5, Homo sapiens, UniProt Q00535)

SMILES	target	test	system	setting	endpoint	result
Cc1nnc(SCC2=C(C(=O)O)N3C(=O)[C@@H](NC(=O)Cn4cnnn4)[C@H]3SC2)s1	SCN1A	ion current, inhibitor, patch clamp		10 µM	inhibition	4.84%
CC(=O)c1c(C)c2cnc(Nc3ccc(N4CCNCC4)cn3)nc2n(C2CCCC2)c1=O	CDK5 with p35	enzyme activity, inhibitor, ADP detection		1 µM	activity vs control	103%
C[C@H]1O[C@H](O[C@H]2[C@H](O)[C@@H](O)[C@@H](O[C@H]3[C@H](O)[C@@H](O)C(O)O[C@@H]3CO)O[C@@H]2CO)[C@H](O)[C@@H](O)[C@@H]1N[C@H]1C=C(CO)[C@@H](O)[C@H](O)[C@H]1O (stereo partly shown)	Alpha-glucosidase MAL12 (MAL12, Saccharomyces cerevisiae S288c, UniProt P53341)	enzyme activity, inhibitor, absorbance		2000 µg/mL	inhibition	91.2%
Nc1c(Br)cc(Br)cc1CN[C@H]1CC[C@H](O)CC1	SCN1A	ion current, inhibitor, patch clamp		10 µM	inhibition	33.3%
COc1cc(-c2cncc3c2CN(C)Cc2cc(N4CCNCC4)ccc2-3)cc(OC)c1OC	Focal adhesion kinase 1 (PTK2, Homo sapiens, UniProt Q05397)	enzyme activity, inhibitor		1 µM	remaining activity	102%
C=CC(=O)N1CCC(COCC(=O)N2CCN(c3nc(-c4cnc(N)nc4C(F)F)nc(N4CCOC[C@@H]4C)n3)CC2)CC1	Mitotic checkpoint serine/threonine-protein kinase BUB1 (BUB1, Homo sapiens, UniProt O43683)	binding, competition with immobilised ligand		1 µM	remaining binding	93%
CC12CC3CC(C)(C1)CC(N)(C3)C2	SCN1A	ion current, inhibitor, patch clamp		3 µM	inhibition	0.782%
CNc1ncc2c(/C=C/C(=O)N3CCC(OC)CC3)nn(Cc3cccc(C(F)(F)F)c3)c2n1	CDK5 with p35	enzyme activity, inhibitor, radiometric		1 µM	remaining activity	89%
CNC[C@H](O)c1cccc(O)c1	Alpha-1A adrenergic receptor (ADRA1A, Homo sapiens, UniProt P35348)	calcium signal, agonist	COS-7		Emax	~80%
Cc1cc([C@@H](C)Nc2ccccc2C(=O)O)c2nc(N3CCC(F)(F)CC3)c(C#N)c(=O)n2c1	High affinity nerve growth factor receptor (NTRK1, Homo sapiens, UniProt P04629)	binding, competition with immobilised ligand		10 µM	remaining binding	97%
